Results as given in ChEMBL document CHEMBL1130202, “Biologically active heteroarotinoids exhibiting anticancer activity and decreased toxicity” (J Med Chem, 1997).
Calls of active or inactive are those of the source. The calls are words filed in the database; no cut-off is given here.

Assays:
Mus musculus [1] = species: Mus musculus; experiment: Effect of compound on serum Alkaline phosphatase levels in mice at mid dose 2 on day 65; assay type: functional
Method in brief: (§1)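 Male B6D2F1 mice dosed daily by oral gavage in corn oil at low, mid 1, mid 2 or high dose. Blood sampled on set days (8, 29, 36, 65) for clinical chemistry, serum alkaline phosphatase and triglycerides. Group mean ± SD reported as % relative to vehicle 1; significance p < 0.05 versus corn oil vehicle.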

Mus musculus [2] = species: Mus musculus; experiment: Effect of compound on thymus to body weight ratios in mice at mid dose 1 on day 65; assay type: functional
Method in brief: (§2)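 Male B6D2F1 mice were dosed daily by gavage in corn oil, with TTNPB given at 0.1–0.8 or 0.01/0.05 mg/kg/day. Thymus-to-body weight ratio (×1000) was taken at necropsy on day 65 against vehicle 1, or on day 25 for the 0.01/0.05 groups against vehicle 2. Mean ± SD of 4–8 animals, reported as % difference from vehicle.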

Mus musculus [3] = species: Mus musculus; experiment: Calculated 30-day maximally tolerated dose based on 10% weight loss in mice at mid dose 2; assay type: functional
Mus musculus [4] = species: Mus musculus; experiment: Approximate day to 10% weight loss in mice at high dose; assay type: functional
Method in brief: (§3)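 Male B6D2F1 mice dosed daily by gavage in corn oil; body weights followed to termination (day 65, or day 25 for TTNPB 0.01/0.05 mg/kg/day groups) and compared with the matching vehicle group. Value is approximate day of onset of 10% body weight reduction versus vehicle.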

Mus musculus [5] = species: Mus musculus; experiment: Effect of compound on right testicle to body weight ratios in mice at mid dose 2 on day 65; assay type: functional
Method in brief: (§4)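 Male B6D2F1 mice dosed daily by gavage with compound in corn oil; vehicle 1 (corn oil) controls run to termination on day 65. Low, mid 1, mid 2 and high dose groups, with dosage increases partway through the study. Organ-to-body weight ratios (×1000) taken at necropsy on day 65, reported as mean ± SD for 4 to 8 animals and as % difference from vehicle.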

Mus musculus [6] = species: Mus musculus; experiment: Approximate day to 10% weight loss in mice at low dose; assay type: functional; method in brief: as §3
Mus musculus [7] = species: Mus musculus; experiment: Effect of compound on thymus to body weight ratios in mice at mid dose 2 on day 65; assay type: functional; method in brief: as §2
Mus musculus [8] = species: Mus musculus; experiment: Effect of compound on adrenal to body weight ratios in mice at mid dose 1 on day 65; assay type: functional; method in brief: as §4
Mus musculus [9] = species: Mus musculus; experiment: Effect of compound on adrenal to body weight ratios in mice at high dose on day 65; assay type: functional; method in brief: as §4
Mus musculus [10] = species: Mus musculus; experiment: Effect of compound on right testicle to body weight ratios in mice at low dose on day 65; assay type: functional; method in brief: as §4
Mus musculus [11] = species: Mus musculus; experiment: Effect of compound on adrenal to body weight ratios in mice at mid dose 2 on day 65; assay type: functional; method in brief: as §4
Mus musculus [12] = species: Mus musculus; experiment: Fracture incidence in mouse at mid dose 1; 0/8
Mus musculus [13] = species: Mus musculus; experiment: Approximate day to 10% weight loss in mice at mid dose 2; assay type: functional; method in brief: as §3
Mus musculus [14] = species: Mus musculus; experiment: Total dose of 10% weight loss in mice at mid dose 2; assay type: functional
Mus musculus [15] = species: Mus musculus; experiment: Compound total dose to termination (day 25/65) in high dose; assay type: functional
Method in brief: (§5)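 Male B6D2F1 mice given daily oral gavage in corn oil; dosages increased during the study (day 30 or day 51 depending on compound). Cumulative dose in mg/kg administered up to termination (day 65, or day 25 for TTNPB 0.01/0.05 mg/kg/day groups).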

Mus musculus [16] = species: Mus musculus; experiment: Effect of compound on Spleen to body weight ratios in mice at mid dose 1 on day 65; assay type: functional; method in brief: as §4
Mus musculus [17] = species: Mus musculus; experiment: Average number of fractures per mouse at mid dose 2
Mus musculus [18] = species: Mus musculus; experiment: Effect of compound on serum triglycerides levels in mice at mid dose 1 on day 29; assay type: functional
Method in brief: (§6)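 Male B6D2F1 mice were gavaged daily with compound in corn oil at low, mid 1, mid 2 or high dose. Serum triglycerides and circulating white blood cells were measured on the stated day (8, 29, 36, 65). Values are group mean ± SD expressed as % relative to corn-oil vehicle, with significance at p ≤ 0.05.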

Mus musculus [19] = species: Mus musculus; experiment: Approximate day to 10% weight loss in mice at mid dose 1; assay type: functional; method in brief: as §3
Mus musculus [20] = species: Mus musculus; experiment: Calculated 30-day maximally tolerated dose based on 10% weight loss in mice at low dose; assay type: functional
[21] = Mortality rate in mice in mid dose 1; assay type: ADME; conditions: mouse, in vivo
Method in brief: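 Male B6D2F1 mice given compound daily by gavage in corn oil at the stated dose levels, with corn oil vehicle controls. Deaths counted as animals found dead or sacrificed moribund, with day(s) of death recorded. Heteroarotinoid groups ran to day 65 and low-dose reference groups to day 25.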

Mus musculus [22] = species: Mus musculus; experiment: Effect of compound on serum triglycerides levels in mice at mid dose 1 on day 8; assay type: functional; method in brief: as §6
Mus musculus [23] = species: Mus musculus; experiment: Calculated 30-day maximally tolerated dose based on 10% weight loss in mice at high dose; assay type: functional
Mus musculus [24] = species: Mus musculus; experiment: Skin scaling in mice at low dose with Hypervitaminosis; 0/16; assay type: functional, organism-based
Method in brief: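 Male B6D2F1 mice were dosed daily by gavage in corn oil and observed for skin scaling of the ears, mouth, nose, eyelids, feet, tail or ventral body. Results are given as affected animals over animals in the group, with the day of first observation.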

Mus musculus [25] = species: Mus musculus; experiment: Effect of compound on serum triglycerides levels in mice at high dose on day 29; assay type: functional; method in brief: as §1
Mus musculus [26] = species: Mus musculus; experiment: Total dose of 10% weight loss in mice at low dose; assay type: functional
Mus musculus [27] = species: Mus musculus; experiment: Effect of compound on adrenal to body weight ratios in mice at low dose on day 65; assay type: functional; method in brief: as §4
Mus musculus [28] = species: Mus musculus; experiment: Effect of compound on serum Alkaline phosphatase levels in mice at low dose on day 65; assay type: functional; method in brief: as §1
Mus musculus [29] = species: Mus musculus; experiment: Effect of compound on thymus to body weight ratios in mice at high dose on day 65; assay type: functional; method in brief: as §2
Mus musculus [30] = species: Mus musculus; experiment: Effect of compound on Spleen to body weight ratios in mice at mid dose 2 on day 65; assay type: functional; method in brief: as §4
CC-B = experiment: Relative transcriptional activation activity relative to t-RA; assay type: functional, Homo sapiens
Method in brief: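 CC-B reporter cells (CC-1 cervical line carrying a CAT gene under a RARE with a tk promoter) were seeded at 4×10^5 cells/well in MEM with nonessential amino acids, pyruvate and 10% FBS, the serum lots having negligible t-RA by HPLC. Triplicate cultures were screened at 10^-6 M with 0.1% DMSO final. After 48 h, CAT activity ([3H]acetyl-CoA) per mg protein was taken as treated/control and expressed relative to t-RA. Average of three experiments.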

Mus musculus [31] = species: Mus musculus; experiment: Average number of fractures per mouse at low dose
Mus musculus [32] = species: Mus musculus; experiment: Enlarged spleen in Gross pathological observations in mice with hypervitaminosis A at high dose with gross observations/total number of mice in group; 0/16; assay type: functional, organism-based
Mus musculus [33] = species: Mus musculus; experiment: Total dose of 10% weight loss in mice at mid dose 1; assay type: functional
Mus musculus [34] = species: Mus musculus; experiment: Effect of compound on right testicle to body weight ratios in mice at mid dose 1 on day 65; assay type: functional; method in brief: as §4
Mus musculus [35] = species: Mus musculus; experiment: Average number of fractures per mouse at high dose
Mus musculus [36] = species: Mus musculus; experiment: Compound total dose to termination (day 25/65) in mid dose 1; assay type: functional; method in brief: as §5
Mus musculus [37] = species: Mus musculus; experiment: Total dose of 10% weight loss in mice at high dose; assay type: functional
Mus musculus [38] = species: Mus musculus; experiment: Effect of compound on thymus to body weight ratios in mice at low dose on day 65; assay type: functional; method in brief: as §2
Mus musculus [39] = species: Mus musculus; experiment: Calculated 30-day maximally tolerated dose based on 10% weight loss in mice at mid dose 1; assay type: functional
Mus musculus [40] = species: Mus musculus; experiment: Effect of compound on serum Alkaline phosphatase levels in mice at high dose on day 36; assay type: functional; method in brief: as §1

SMILES: CC(/C=C/C=C(\C)c1ccc2c(c1)C(C)(C)CCS2)=C\C(=O)O
- Activity (Mus musculus [1]): 137
- Activity (Mus musculus [2]): 1.5
- Max tolerated dose (Mus musculus [3]): >27.6 mg/kg
- Activity (Mus musculus [4]): 54
- Activity (Mus musculus [5]): 2.8
- Activity (Mus musculus [6]): >65
- Activity (Mus musculus [7]): 1.6
- Activity (Mus musculus [8]): 0.3
- Activity (Mus musculus [9]): 2.6
- Activity (Mus musculus [10]): 2.6
- Activity (Mus musculus [11]): 0.3
- Activity (Mus musculus [12]): inactive
- Activity (Mus musculus [13]): >65
- Dose (Mus musculus [14]): >828.4 mg/kg
- Total dose (Mus musculus [15]): 3106.5 mg/kg
- Activity (Mus musculus [16]): 2
- Activity (Mus musculus [17]): 0
- Activity (Mus musculus [18]): 174.1
- Activity (Mus musculus [19]): >65
- Max tolerated dose (Mus musculus [20]): >6.9 mg/kg
- Mortality [21]: 1 day of death
- Activity (Mus musculus [22]): 97.6
- Max tolerated dose (Mus musculus [23]): 33.9 mg/kg
- Activity (Mus musculus [24]): inactive
- Activity (Mus musculus [25]): 164.2
- Dose (Mus musculus [26]): >207.1 mg/kg
- Activity (Mus musculus [27]): 0.3
- Activity (Mus musculus [28]): 127.5
- Activity (Mus musculus [29]): 1.5
- Activity (Mus musculus [30]): 2.2
- Relative activity (CC-B): 52
- Activity (Mus musculus [31]): 0
- Activity (Mus musculus [32]): inactive
- Dose (Mus musculus [33]): >414.2 mg/kg
- Activity (Mus musculus [34]): 3.1
- Activity (Mus musculus [35]): 0.3
- Total dose (Mus musculus [36]): 414.2 mg/kg
- Dose (Mus musculus [37]): 1016.8 mg/kg
- Activity (Mus musculus [38]): 1.7
- Max tolerated dose (Mus musculus [39]): >13.8 mg/kg
- Activity (Mus musculus [40]): 84.6

SMILES: CC(/C=C/C=C(\C)c1ccc2c(c1)C(C)(C)CCO2)=C\C(=O)O
- Activity (Mus musculus [1]): 136.8
- Activity (Mus musculus [2]): 1.6
- Max tolerated dose (Mus musculus [3]): 24.4 mg/kg
- Activity (Mus musculus [4]): 53
- Activity (Mus musculus [5]): 3.3
- Activity (Mus musculus [6]): >65
- Activity (Mus musculus [7]): 1.5
- Activity (Mus musculus [8]): 0.3
- Activity (Mus musculus [9]): 0.4
- Activity (Mus musculus [10]): 3.2
- Activity (Mus musculus [11]): 0.3
- Activity (Mus musculus [12]): inactive
- Activity (Mus musculus [13]): 61
- Dose (Mus musculus [14]): 732.4 mg/kg
- Total dose (Mus musculus [15]): 3106.5 mg/kg
- Activity (Mus musculus [16]): 2.5
- Activity (Mus musculus [17]): 0.6
- Activity (Mus musculus [18]): 167.3
- Activity (Mus musculus [19]): >65
- Max tolerated dose (Mus musculus [20]): >6.9 mg/kg
- Activity (Mus musculus [22]): 97.2
- Max tolerated dose (Mus musculus [23]): 31.8 mg/kg
- Activity (Mus musculus [24]): inactive
- Activity (Mus musculus [25]): 208.2
- Dose (Mus musculus [26]): >207.1 mg/kg
- Activity (Mus musculus [27]): 0.3
- Activity (Mus musculus [28]): 115.7
- Activity (Mus musculus [29]): 1.3
- Activity (Mus musculus [30]): 2.7
- Relative activity (CC-B): 50
- Activity (Mus musculus [31]): 0
- Activity (Mus musculus [32]): inactive
- Dose (Mus musculus [33]): >414.2 mg/kg
- Activity (Mus musculus [34]): 2.9
- Activity (Mus musculus [35]): 1
- Total dose (Mus musculus [36]): 414.2 mg/kg
- Dose (Mus musculus [37]): 952.8 mg/kg
- Activity (Mus musculus [38]): 1.6
- Max tolerated dose (Mus musculus [39]): >13.8 mg/kg
- Activity (Mus musculus [40]): 91.9
